ChEMBL document CHEMBL1124238, “Methotrexate analogues. 32. Chain extension, alpha-carboxyl deletion, and gamma-carboxyl replacement by sulfonate and phosphonate: effect on enzyme binding and cell-growth inhibition” (J Med Chem, 1988)
Each block holds one compound with its values, some of them ahead of it.

Key:
[1] = tested on: Folylpolyglutamate synthase (Mus musculus); assay: Inhibition of Folyl-polyglutamate synthase from mouse liver; design: concentration or dose not given beside the values; details: concentration not given here
Dihydrofolate reductase = target: T1, Dihydrofolate reductase (Mus musculus, UniProt P00375); assay: Inhibition of dihydrofolate reductase (DHFR) in mouse L1210 leukemia cells; assay type: cell-based
T1 sequence (P00375 whole entry): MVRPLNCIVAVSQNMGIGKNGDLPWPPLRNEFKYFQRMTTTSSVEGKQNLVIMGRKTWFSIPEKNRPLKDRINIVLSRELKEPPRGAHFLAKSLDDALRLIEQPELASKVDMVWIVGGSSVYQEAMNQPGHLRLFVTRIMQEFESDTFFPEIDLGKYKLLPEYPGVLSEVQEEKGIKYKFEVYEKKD

Mus musculus = species: Mus musculus; assay: (§1) Inhibition of Folyl-polyglutamate synthase from mouse liver; details: concentration not given here
In short: (§2)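 Partially purified mouse liver enzyme, run at 37 °C for 1 h in Tris buffer pH 8.6 with 20 mM α-thioglycerol. The mixture held 1 mM [3H]-L-glutamic acid, 500 μM folic acid and 500 μM inhibitor. Activity is expressed as percent of untreated control. Ki,s comes from a slope replot of double-reciprocal 1/V versus 1/S plots, and was not determined where inhibition was below 30%.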

[2] = as §1
In short: as §2

L1210 [3] = assay: Inhibition of cell growth against cultured L1210 leukemia cells in mouse; assay type: functional, cell-based
L1210 ( R81) = assay: (§3) Inhibition of cell growth against highly MTX- and AMT-resistant mutant L1210/R81; assay type: functional, cell-based; details: Mus musculus
L1210 [4] = assay: as §3; assay type: functional, cell-based; details: Mus musculus

Compound: Nc1nc(N)c2nc(CNc3ccc(C(=O)NC(CCS(=O)(=O)O)C(=O)O)cc3)cnc2n1 (stereo not given)
- inhibition [1]: 77%

Compound: CN(Cc1cnc2nc(N)nc(N)c2n1)c1ccc(C(=O)NCCCS(=O)(=O)O)cc1
- inhibition [1]: 18%

Compound: CCOP(=O)(O)CCCNC(=O)c1ccc(N(C)Cc2cnc3nc(N)nc(N)c3n2)cc1
- inhibition [1]: 9%

Compound: CN(Cc1cnc2nc(N)nc(N)c2n1)c1ccc(C(=O)NCS(=O)(=O)O)cc1
- inhibition [1]: 19%

Compound: CN(Cc1cnc2nc(N)nc(N)c2n1)c1ccc(C(=O)NCCS(=O)(=O)O)cc1
- inhibition [1]: 22%

Compound: Nc1nc(N)c2nc(CNc3ccc(C(=O)NC(CCCP(=O)(O)O)C(=O)O)cc3)cnc2n1 (stereo not given)
- IC50 (Dihydrofolate reductase): 83 nM
- inhibition (Mus musculus): 52%
- Ki [2]: 124 µM
- IC50 (L1210 [3]): 120 nM
- IC50 (L1210 ( R81)): > 460 µM

Compound: Nc1nc(N)c2nc(CNc3ccc(C(=O)NC(CP(=O)(O)O)C(=O)O)cc3)cnc2n1 (stereo not given)
- IC50 (Dihydrofolate reductase): 550 nM
- inhibition (Mus musculus): 22%
- Ki [2]: 900 µM
- IC50 (L1210 [3]): 250 nM
- IC50 (L1210 [4]): 390 µM

Compound: Nc1nc(N)c2nc(CNc3ccc(C(=O)NC(CCCCP(=O)(O)O)C(=O)O)cc3)cnc2n1 (stereo not given)
- IC50 (Dihydrofolate reductase): 67 nM
- inhibition (Mus musculus): 44%
- Ki [2]: 155 µM
- IC50 (L1210 [3]): 130 nM
- IC50 (L1210 ( R81)): > 280 µM

Compound: CN(Cc1cnc2nc(N)nc(N)c2n1)c1ccc(C(=O)NCCCCS(=O)(=O)O)cc1
- inhibition [1]: 26%

The next lines start with the values.

- IC50 (Dihydrofolate reductase): 63 nM
- inhibition (Mus musculus): 100%
- Ki [2]: 8.4 µM
- IC50 (L1210 [3]): 67 nM
- IC50 (L1210 ( R81)): 240 µM
Compound: Nc1nc(N)c2nc(CNc3ccc(C(=O)NC(CCP(=O)(O)O)C(=O)O)cc3)cnc2n1 (stereo not given)

- inhibition [1]: 16%
Compound: CN(Cc1cnc2nc(N)nc(N)c2n1)c1ccc(C(=O)NCCCP(=O)(O)O)cc1

- inhibition [1]: 22%
Compound: CN(Cc1cnc2nc(N)nc(N)c2n1)c1ccc(C(=O)NCCP(=O)(O)O)cc1

- inhibition [1]: 59%
Compound: CN(Cc1cnc2nc(N)nc(N)c2n1)c1ccc(C(=O)NC(CCS(=O)(=O)O)C(=O)O)cc1 (stereo not given)

- inhibition [1]: 53%
Compound: CN(Cc1cnc2nc(N)nc(N)c2n1)c1ccc(C(=O)NC(CCP(=O)(O)O)C(=O)O)cc1 (stereo not given)
